The nature of data set [1]: Cytotoxicity against HEK293 cells assessed as growth inhibition after 72 hrs by resazurin dye-based fluorescence assay relative to control. Also on record: concentration or dose not given beside the values. In kind it is cell-based. The note with it: human, read-out: GI. Summed up:
(§1)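 HEK293 cells kept in DMEM with 10% FBS. Exposed to compound for 72 h at 37 °C, 5% CO2; 16-point dose-response, 40 μM to 0.4 nM final, three concentrations per log, from 10 mM DMSO stocks. Medium then replaced with 44 μM resazurin; fluorescence read after 5−6 h (ex/em 530/595 nm). Data normalized to puromycin (5 μM) and 0.4% DMSO controls; IC50 from four-parameter logistic fit.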
(Resazurin is reduced to fluorescent resorufin, in cell work by metabolically active cells.)

Data set [2] relates to Plasmodium falciparum. Nature of the data set: Antiplasmodial activity against drug-sensitive Plasmodium falciparum 3D7 ring stage forms assessed as inhibition of parasite growth after 72 hrs by DAPI staining-based confocal microscopic analysis. The format is functional, organism-based. The following applies: 3D7, 72 h.
The test system of data set [3] is Plasmodium falciparum. Nature of the data set: Antiplasmodial activity against drug-resistant Plasmodium falciparum Dd2 ring stage forms assessed as inhibition of parasite growth after 72 hrs by DAPI staining-based confocal microscopic analysis. In kind it is functional, organism-based. The following applies: Dd2, 72 h. In a few lines:
(§2)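 Compounds from 10 mM DMSO stocks, 16-point dose-response, 40 μM to 0.4 nM final. Incubation 72 h at 37 °C, 90% N2/5% CO2/5% O2. DAPI stain, confocal imaging. Percent inhibition normalized to puromycin 5 μM and 0.4% DMSO controls; IC50 by four-parameter logistic fit.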

A short description of data set [4]: Selectivity ratio of IC50 for Plasmodium falciparum Dd2 ring stage forms to IC50 for Plasmodium falciparum 3D7 ring stage forms. In kind it is functional. Summed up: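 Sixteen-point dose-response, 40 μM to 0.4 nM final. Fit is four-parameter logistic on percent inhibition normalized to puromycin (5 μM) and 0.4% DMSO. Ratio is Dd2 IC50 over 3D7 IC50.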
The test system of data set [5] is Plasmodium falciparum. Description: Antiplasmodial activity against drug-sensitive Plasmodium falciparum 3D7 ring stage forms assessed as inhibition of parasite growth at 40 uM after 72 hrs by DAPI staining-based confocal microscopic analysis. In kind it is functional. The note with it: 3D7, 72 h, read-out: GI. Summed up: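 Exposed to compound for 72 h at 37 °C under 90% N2/5% CO2/5% O2. DAPI staining followed by confocal imaging. Percent inhibition normalized to puromycin (5 μM) and 0.4% DMSO controls.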

Data set [6] concerns Plasmodium falciparum. Nature of the data set: Antiplasmodial activity against drug-resistant Plasmodium falciparum Dd2 ring stage forms assessed as inhibition of parasite growth at 40 uM after 72 hrs by DAPI staining-based confocal microscopic analysis. The note with it: Dd2, 72 h, read-out: GI. In kind it is functional. Summed up: as §2
The nature of data set [7]: Selectivity index, ratio of IC50 for HEK293 cells to IC50 for drug-sensitive Plasmodium falciparum 3D7 ring stage forms. The format is toxicity. The following applies: human; read-out: Ratio IC50.
In a further data set the test system is HEK293. Description: Cytotoxicity against HEK293 cells after 72 hrs by resazurin dye-based fluorescence assay. The note with it: Homo sapiens, HEK293, 72 h. The format is cell-based. Summed up:
as §1

As a reminder, the IC50 is the concentration that gives 50% inhibition.

Consider `CCN(CC)CCCC(C)Nc1ccnc2cc(Cl)ccc12` (stereo not drawn) [CHLOROQUINE], for which, in data set [1], the inhibition at 72 h was 53.2%.

As for `COc1c(CC=C(C)C)c2c(c(O)c1C(C)=O)[C@H](CC(C)C)[C@H]1C(=O)C(C(C)=O)=C3O[C@@H](C(C)(C)O)C[C@@]3(O)[C@@]1(O)O2`, the figures for the IC50 with Plasmodium falciparum [2] and with Plasmodium falciparum [3] were 2700 nM and 4700 nM, respectively. In data set [1], the inhibition at 72 h was determined as 80.7%. In addition, the “Ratio IC50” value in data set [4] came to 1.7.

Take `CCc1nc(N)nc(N)c1-c1ccc(Cl)cc1` [PYRIMETHAMINE]: the IC50 in the data set with Plasmodium falciparum [2] was 7.7 nM. In data set [1], the inhibition at 72 h turned out to be 52%.

`C[C@H]1[C@@H](O)O[C@@H]2O[C@@]3(C)CC[C@H]4[C@H](C)CC[C@@H]1[C@@]24OO3` [ARTENIMOL]: the inhibition at 72 h in data set [1] amounted to 41.1%. For the same compound, in data set [4], the “Ratio IC50” value was found to be 1.8.

Turning to `COc1c(CC=C(C)C)c(O)c(C=O)c(O)c1C(C)=O` [ACRONYCULATIN A], the inhibition of growth at 40 µM in the data set on Plasmodium falciparum [5] worked out at 37.5%; in the data set on Plasmodium falciparum [6], 19.8%. Also, in data set [1], the inhibition at 72 h worked out at 7.4%.

With `COc1c(CC=C(C)C)c(O)cc(O)c1C(C)=O`, the IC50 was determined as 1800 nM with Plasmodium falciparum [2] and 3100 nM with Plasmodium falciparum [3]. Moreover, the inhibition at 72 h in data set [1] is 79.1%. Besides, in data set [4], the “Ratio IC50” value stood at 1.7.

On to `COc1ccc(C[C@H](N)C(=O)N[C@H]2[C@@H](O)[C@H](n3cnc4c(N(C)C)ncnc43)O[C@@H]2CO)cc1` [PUROMYCIN], for which the IC50 in the data set with Plasmodium falciparum [2] was 70.2 nM; in the data set with Plasmodium falciparum [3], 74.7 nM; with HEK293, 694 nM. In data set [7], the selectivity ratio worked out at 9.9. Moreover, the “Ratio IC50” value in data set [4] is 1.1.

`C[C@H]1[C@H](OC(=O)CCC(=O)O)O[C@@H]2O[C@@]3(C)CC[C@H]4[C@H](C)CC[C@@H]1[C@@]24OO3` [ARTESUNATE]: the IC50 in the data set with Plasmodium falciparum [3] was 3.3 nM. Moreover, the inhibition at 72 h in data set [1] amounted to 62.5%.

On to `COc1ccc2nc3cc(Cl)ccc3c(Nc3cc(CN4CCCC4)c(O)c(CN4CCCC4)c3)c2n1` [PYRONARIDINE], for which the IC50 with Plasmodium falciparum [2] worked out at 8.2 nM; with Plasmodium falciparum [3] it was 11 nM; in the data set on HEK293, 1990 nM. Further, in data set [7], the selectivity ratio turned out to be 246. The “Ratio IC50” value in data set [4] worked out at 1.3.

The record behind these values is ChEMBL document CHEMBL4480447, “Acrotrione: An Oxidized Xanthene from the Roots of Acronychia pubescens” (J Nat Prod, 2019).
